23 compounds from ChEMBL document CHEMBL2163190, “Synthesis and evaluation of substituted chroman-4-one and chromone derivatives as sirtuin 2-selective inhibitors” (J Med Chem, 2012) can be followed below.

The source made the active and inactive calls. The calls are words filed in the database; no cut-off is given here.

The target of assay [1] is T1, NAD-dependent protein deacetylase sirtuin-2 (Homo sapiens, UniProt Q8IXJ6).
T1 sequence (Q8IXJ6 whole entry): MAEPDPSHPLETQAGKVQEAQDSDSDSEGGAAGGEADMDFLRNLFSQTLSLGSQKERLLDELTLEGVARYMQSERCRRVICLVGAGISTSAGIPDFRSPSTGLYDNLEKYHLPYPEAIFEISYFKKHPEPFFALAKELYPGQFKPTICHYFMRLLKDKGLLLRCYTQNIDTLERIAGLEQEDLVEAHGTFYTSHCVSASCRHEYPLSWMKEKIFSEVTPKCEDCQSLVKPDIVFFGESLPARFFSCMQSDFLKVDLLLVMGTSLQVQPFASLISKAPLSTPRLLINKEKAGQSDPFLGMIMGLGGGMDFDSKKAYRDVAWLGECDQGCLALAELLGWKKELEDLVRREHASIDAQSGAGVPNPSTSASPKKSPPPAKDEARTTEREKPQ
The experiment in a line: Inhibition of human recombinant GST-tagged SIRT2 preincubated for 5 mins measured after 1 hr by Fluor de Lys-based fluorescence assay. In a few lines: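 Fluorogenic GST-SIRT2 assay using KI179 at 0.7 Km and NAD+ at 0.9 Km, in BSA-supplemented HDAC buffer. Compound, substrate and NAD+ were preincubated 5 min at RT, then enzyme added for 1 h at 37 °C, followed by developer/nicotinamide for 45 min at 37 °C. Fluorescence read at 355/460 nm.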

Assay [2] deals with T2, NAD-dependent protein deacetylase sirtuin-1 (Homo sapiens) (UniProt Q96EB6).
T2 sequence (whole entry): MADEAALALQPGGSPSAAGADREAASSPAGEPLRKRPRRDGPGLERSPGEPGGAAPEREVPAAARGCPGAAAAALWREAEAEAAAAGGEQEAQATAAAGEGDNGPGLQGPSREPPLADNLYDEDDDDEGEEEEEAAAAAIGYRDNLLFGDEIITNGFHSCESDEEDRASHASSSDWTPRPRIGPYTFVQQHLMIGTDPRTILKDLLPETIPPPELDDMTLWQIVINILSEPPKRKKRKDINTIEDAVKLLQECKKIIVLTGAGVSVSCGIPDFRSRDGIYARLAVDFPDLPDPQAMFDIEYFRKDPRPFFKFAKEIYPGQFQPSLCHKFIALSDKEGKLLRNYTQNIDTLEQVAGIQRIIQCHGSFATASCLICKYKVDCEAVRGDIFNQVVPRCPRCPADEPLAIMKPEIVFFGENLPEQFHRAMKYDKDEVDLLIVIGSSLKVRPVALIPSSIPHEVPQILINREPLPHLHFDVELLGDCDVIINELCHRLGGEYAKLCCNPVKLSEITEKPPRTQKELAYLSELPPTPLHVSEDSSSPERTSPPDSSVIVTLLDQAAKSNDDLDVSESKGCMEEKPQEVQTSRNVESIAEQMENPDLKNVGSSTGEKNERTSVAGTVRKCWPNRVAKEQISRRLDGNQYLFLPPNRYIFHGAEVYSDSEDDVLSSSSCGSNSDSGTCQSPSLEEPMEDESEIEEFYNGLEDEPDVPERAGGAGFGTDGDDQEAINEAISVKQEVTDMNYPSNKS
The experiment in a line: Inhibition of recombinant GST-tagged SIRT1 preincubated at 200 uM for 5 mins measured after 1hr by Fluor de Lys-based fluorescence assay. In a few lines:
(§1)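 Fluor de Lys assay with compound at 200 μM in DMSO. […] Substrate was used at 0.7 Km and NAD+ at 0.9 Km. Preincubated 5 min at RT, then enzyme for 1 h at 37 °C, then developer/nicotinamide for 45 min at 37 °C. Read at ex 355/em 460 nm.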

The target in assay [3] is T3, NAD-dependent protein deacetylase sirtuin-2 (Homo sapiens) (UniProt Q8IXJ6).
T3 sequence (whole entry): T1 sequence (Q8IXJ6 whole entry)
The experiment in a line: Inhibition of human recombinant GST-tagged SIRT2 preincubated at 200 uM for 5 mins measured after 1 hr by Fluor de Lys-based fluorescence assay. In a few lines: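 GST-SIRT2 assay with Fluor de Lys KI179 substrate at 0.7 Km (Km 198 μM) and NAD+ at 0.9 Km (Km 547 μM), in HDAC buffer with 1 mg/mL BSA. Substrate, NAD+ and compound (200 μM, DMSO) were preincubated 5 min at RT, then enzyme added for 1 h at 37 °C. Developer plus nicotinamide (2 mM) was added for 45 min at 37 °C. Read at ex 355/em 460 nm; n = 3, SD.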

Assay [4] has as its target T4, NAD-dependent protein deacetylase sirtuin-3, mitochondrial (Homo sapiens) (UniProt Q9NTG7).
T4 sequence (whole entry): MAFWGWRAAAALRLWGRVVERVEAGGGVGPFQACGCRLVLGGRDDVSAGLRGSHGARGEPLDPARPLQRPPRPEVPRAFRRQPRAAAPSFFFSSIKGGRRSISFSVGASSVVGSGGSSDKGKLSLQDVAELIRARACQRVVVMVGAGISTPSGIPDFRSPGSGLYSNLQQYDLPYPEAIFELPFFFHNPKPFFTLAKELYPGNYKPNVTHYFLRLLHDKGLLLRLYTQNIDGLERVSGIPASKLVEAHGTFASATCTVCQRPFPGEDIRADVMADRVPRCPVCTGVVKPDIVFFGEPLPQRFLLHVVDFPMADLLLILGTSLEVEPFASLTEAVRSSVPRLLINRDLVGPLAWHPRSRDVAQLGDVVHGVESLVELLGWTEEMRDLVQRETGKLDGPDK
The assay can be described thus: Inhibition of recombinant His-tagged SIRT3 preincubated at 200 uM for 5 mins measured after 1hr by Fluor de Lys-based fluorescence assay. In a few lines:
as §1

Assay [5] has as its target T3, NAD-dependent protein deacetylase sirtuin-2 (Homo sapiens). The experiment in a line: Inhibition of human SIRT2 assessed as inhibition of deacetylation of rat stem cell acetylated alpha-tubulin at 200 uM after 30 to 60 mins by Western blot analysis. Put shortly: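 Acetylated α-tubulin (0.5 μg) isolated from rat stem cells was incubated with recombinant GST-SIRT2, NAD+ (500 μM) and compound (200 μM final, DMSO vehicle) in SIRT assay buffer for 30 or 60 min at 37 °C. Samples were resolved on 10% SDS-PAGE and blotted to nitrocellulose. Probed with anti-acetylated tubulin mAb 6-11B-1 (1:8000, 2 h, RT), then HRP anti-mouse secondary (1:50000, 2 h).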
(In general: Immunoblotting shows a protein as a band on a membrane.)

Assay [6] has the same target. The experiment in a line: Inhibition of SIRT2 using RSTGGK(Ac)APRKQ as substrate assessed as inhibition of [14C]nicotinamide release at 200 uM after 1h by TLC. In a few lines:
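Recombinant GST-SIRT2 started the reaction with [carbonyl-14C]NAD+ (43.2 nCi) and acetylated peptide RSTGGK(Ac)APRKQ (196 μM). Buffer was HDAC assay buffer plus 1 mg/mL BSA, with compound at 200 μM final in DMSO. Incubated 1 h at 37 °C. The whole mixture was run on silica TLC in ethanol/2.5 M ammonium acetate (80:20), exposed overnight to X-ray film, and [14C]nicotinamide quantified by densitometry.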

On to `CCCCCc1cc(=O)c2cc(Cl)cc(Br)c2o1`, for which the IC50 (commonly the concentration that gives 50% inhibition) in assay [1] came out at 5.5 µM. Besides, the inhibition – broadly, the change of the read-out against control, counted positive when it falls – was less than 10% in assay [2], 82% in assay [3] and less than 10% in assay [4].

Take `CCCCC[C@@H]1CC(=O)c2cc(Cl)cc(Br)c2O1`: in assay [1], the half-maximal inhibitory concentration (IC50) worked out at 4.5 µM. Besides, the inhibition was less than 10% in assay [2], 70% in assay [3] and less than 10% in assay [4].

For `CCCCC[C@H]1CC(=O)c2cc(Cl)cc(Br)c2O1`, in assay [1], the half-maximal inhibitory concentration (IC50) was found to be 1.5 µM. For the same compound, the inhibition in assay [2] is less than 10%; in assay [3] it was 91%; in assay [4], less than 10%.

As for `CCCCCC1C=Cc2cc(Cl)cc(Br)c2O1` (centres undefined), the inhibition in assay [3] was found to be 38%.

For the compound `CCCCCC1CCc2cc(Cl)cc(Br)c2O1` (centres undefined), in assay [3], the inhibition is 38%.

Turning to `O=c1cc(-c2ccccc2)oc2c(Br)cc(Cl)cc12`, the inhibition in assay [3] worked out at 20%.

With `CCCCCC1CC(O)c2cc(Cl)cc(Br)c2O1` (mixture of isomers), the inhibition in assay [3] came to 31%.

As to `CCCC1CC(=O)c2cc(Cl)cc(Br)c2O1` (racemic), the concentration for half-maximal inhibition (IC50) in assay [1] was found to be 10.6 µM. The inhibition in assay [2] was less than 10%; in assay [3] it was 76%; in assay [4] it was less than 10%.

Take `O=C1CC(CCc2ccccc2)Oc2c(Br)cc(Cl)cc21` (racemic): the IC50 in assay [1] came to 6.8 µM. The inhibition was less than 10% in assay [2], 81% in assay [3] and 16% in assay [4].

Regarding `CCCCCC1CC(=O)c2cc(Cl)cc(Br)c2O1` (racemic), the inhibition result in assay [5] is “Active”. Further, in assay [1], the half-maximal inhibitory concentration (IC50) came to 4.3 µM. The inhibition in assay [6] is 66%; in assay [2], less than 10%; in assay [3] it was 88%; in assay [4] it was less than 10%.

For `CCCCCC1CC(=O)c2cc(Br)cc(Br)c2O1` (racemic), the 50% inhibitory concentration (IC50) in assay [1] stood at 1.5 µM. The inhibition in assay [2] is less than 10%; in assay [3] it was 92%; in assay [4] it was less than 10%.

`CCCCCC1CC(=O)c2cc(C)cc(C)c2O1` (racemic): the 50% inhibitory concentration (IC50) in assay [1] is 6.2 µM. Also, the inhibition in assay [2] was less than 10%; in assay [3], 83%; in assay [4] it was less than 10%.

On to `CC(C)C1CC(=O)c2cc(Cl)cc(Br)c2O1` (racemic), for which, in assay [3], the inhibition is 52%.

As to `CCCCCC1CC(=O)c2cc(Cl)ccc2O1` (racemic), the inhibition in assay [3] was determined as 55%.

In the case of `CCCCCC1CC(=O)c2cc(F)cc(F)c2O1` (racemic), in assay [3], the inhibition was found to be 30%.

In the case of `CCCCCC1CC(=O)c2cc(OC)ccc2O1` (racemic), in assay [3], the inhibition was determined as 20%.

As for `CCCCCC1CC(=O)c2cc([N+](=O)[O-])ccc2O1` (racemic), the inhibition in assay [3] came to 58%.

Regarding `CCCCCC1CC(=O)c2ccc(F)cc2O1` (racemic), in assay [3], the inhibition was 18%.

`CCCCCC1CC(=O)c2cccc(Br)c2O1` (racemic): in assay [3], the inhibition stood at 28%.

Consider `CCCCCC1CC(=O)c2ccccc2O1` (racemic), for which the inhibition in assay [3] turned out to be 4.9%.

Regarding `CCCCCCCC1CC(=O)c2cc(Cl)cc(Br)c2O1` (racemic), the inhibition in assay [3] stood at 57%.

With `Cc1ccc(S(=O)(=O)n2cc(CCC3CC(=O)c4cc(Cl)cc(Br)c4O3)c3ccccc32)cc1` (racemic), the inhibition in assay [3] was 27%.

Consider `O=C1CC(CCc2c[nH]c3ccccc23)Oc2c(Br)cc(Cl)cc21` (racemic), for which the inhibition in assay [3] was found to be 53%.
